Data taken from ChEMBL document CHEMBL1146754, “Estrogen receptor ligands. Part 4: The SAR of the syn-dihydrobenzoxathiin SERAMs” (Bioorg Med Chem Lett, 2004).

Tests used:
Estrogen receptor [1] = molecular target: T1, Estrogen receptor (Homo sapiens, UniProt P03372)
T1 sequence (P03372 whole entry): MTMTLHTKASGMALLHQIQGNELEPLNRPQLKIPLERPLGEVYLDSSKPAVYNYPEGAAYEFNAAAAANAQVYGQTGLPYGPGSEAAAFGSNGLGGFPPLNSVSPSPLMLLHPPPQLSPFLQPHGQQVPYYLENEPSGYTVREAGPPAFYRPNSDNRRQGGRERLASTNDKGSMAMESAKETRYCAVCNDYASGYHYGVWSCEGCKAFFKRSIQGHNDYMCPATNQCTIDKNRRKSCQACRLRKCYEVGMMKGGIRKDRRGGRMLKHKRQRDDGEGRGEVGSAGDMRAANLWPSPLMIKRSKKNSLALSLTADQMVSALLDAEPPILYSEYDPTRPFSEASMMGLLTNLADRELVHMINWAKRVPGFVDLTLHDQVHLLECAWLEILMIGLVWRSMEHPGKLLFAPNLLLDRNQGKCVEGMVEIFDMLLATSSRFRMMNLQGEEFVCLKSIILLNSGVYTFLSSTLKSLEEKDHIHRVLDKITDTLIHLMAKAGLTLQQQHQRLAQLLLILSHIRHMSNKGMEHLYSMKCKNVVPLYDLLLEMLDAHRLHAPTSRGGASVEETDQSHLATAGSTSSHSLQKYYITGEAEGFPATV

Estrogen receptor beta [2] = molecular target: T2, Estrogen receptor beta (Homo sapiens, UniProt Q92731); experiment: Potency in cellular transactivation assay utilizing HEK293 cells stably co-transfected with human estrogen receptor beta and the alkaline phosphatase reporter gene; assay type: functional, cell-based
T2 sequence (Q92731 whole entry): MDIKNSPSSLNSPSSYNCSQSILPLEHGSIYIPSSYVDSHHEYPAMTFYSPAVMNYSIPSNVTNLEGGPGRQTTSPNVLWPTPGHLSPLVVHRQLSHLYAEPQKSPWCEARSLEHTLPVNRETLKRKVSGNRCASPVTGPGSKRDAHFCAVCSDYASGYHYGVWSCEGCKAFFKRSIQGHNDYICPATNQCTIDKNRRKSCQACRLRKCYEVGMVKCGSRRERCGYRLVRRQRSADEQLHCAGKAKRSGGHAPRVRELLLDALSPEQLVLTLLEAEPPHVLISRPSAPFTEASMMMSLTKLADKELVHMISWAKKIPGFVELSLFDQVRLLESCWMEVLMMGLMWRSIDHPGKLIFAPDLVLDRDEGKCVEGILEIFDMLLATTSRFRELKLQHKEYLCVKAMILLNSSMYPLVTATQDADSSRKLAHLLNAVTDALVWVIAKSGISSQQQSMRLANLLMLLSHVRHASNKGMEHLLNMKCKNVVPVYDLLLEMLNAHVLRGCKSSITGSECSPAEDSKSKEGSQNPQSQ

Estrogen receptor [3] = molecular target: T1, Estrogen receptor; experiment: Potency in cellular transactivation assay utilizing HEK293 cells stably co-transfected with human estrogen receptor alpha and the alkaline phosphatase reporter gene.; assay type: functional, cell-based
Estrogen receptor beta [4] = molecular target: T2, Estrogen receptor beta
Rattus norvegicus [5] = organism: Rattus norvegicus; experiment: (§1) Bioavailability in rat (Sprague-Dawley) (female); assay type: ADME, organism-based; conditions: in vivo
Method in brief: (§2)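 Female Sprague–Dawley rats were dosed intravenously at 1 mpk (n = 2) and orally at 2 mpk (n = 3) for pharmacokinetic evaluation.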

Rattus norvegicus [6] = organism: Rattus norvegicus; experiment: (§3) Half life period in female Sprague-Dawley rats; assay type: ADME, organism-based; conditions: in vivo
Method in brief: as §2

Rattus norvegicus [7] = organism: Rattus norvegicus; experiment: (§4) Plasma clearance of the compound in female Sprague-Dawley rats; assay type: ADME, organism-based; conditions: in vivo
Method in brief: as §2

[8] = molecular target: T3, Estrogen receptor (Rattus norvegicus) (UniProt P06211+Q62986); conditions: at 1 mg/kg
[9] = molecular target: T3, Estrogen receptor (Rattus norvegicus); conditions: at 1 mg/kg; remark: listed apart in the source
[10] = as §1; assay type: ADME, organism-based; conditions: female, Sprague-Dawley, in vivo
Method in brief: as §2

[11] = as §3; assay type: ADME, organism-based; conditions: female, Sprague-Dawley, rat, in vivo
Method in brief: as §2

[12] = as §4; assay type: ADME, organism-based; conditions: female, Sprague-Dawley, rat, plasma
Method in brief: as §2

[13] = molecular target: T3, Estrogen receptor (Rattus norvegicus); conditions: at 1 mg/kg; remark: listed apart in the source
Estrogen receptor [14] = molecular target: T1, Estrogen receptor; experiment: Agonist effect in transcriptional activation in HEK293 cells expressing human estrogen receptor alpha; NA= not active; assay type: functional, cell-based
Estrogen receptor beta [15] = molecular target: T2, Estrogen receptor beta; experiment: Agonist effect in transcriptional activation in HEK293 cells expressing human estrogen receptor beta; NA= not active; assay type: functional, cell-based
[16] = molecular target: T3, Estrogen receptor (Rattus norvegicus); conditions: at 1 mg/kg; remark: listed apart in the source

Compound | IC50 (Estrogen receptor [1]) | IC50 (Estrogen receptor beta [2]) | IC50 (Estrogen receptor [3]) | IC50 (Estrogen receptor beta [4]) | Antagonism [8] | Estrogenic effect [9] | also measured
Oc1ccc([C@@H]2Sc3cc(O)cc(Cl)c3O[C@@H]2c2ccc(OCCN3CCCCC3)cc2)cc1 | 5.3 nM | 1010 nM | 25.4 nM | 105 nM | – | – | –
Oc1ccc([C@@H]2Sc3cc(O)ccc3O[C@@H]2c2ccc(OCCN3CCCCC3)cc2)cc1 (stereo in doubt; 11L) [listing 1 of 2 here] | – | – | – | – | – | – | F (Rattus norvegicus [5]): 10%; T1/2 (Rattus norvegicus [6]): 1.6 h; CL (Rattus norvegicus [7]): 31 mL/min/kg
CN(C)CCOc1ccc([C@@H]2Oc3ccc(O)cc3S[C@@H]2c2cccc(O)c2)cc1 | 1.4 nM | 7.3 nM | 2.3 nM | 129 nM | 34% | 69% | –
Oc1ccc([C@@H]2Sc3cc(O)c(F)cc3O[C@@H]2c2ccc(OCCN3CCCCC3)cc2)cc1 | 13.5 nM | – | – | 413 nM | 53% | 13% | –
Oc1ccc([C@@H]2Sc3c(ccc(O)c3F)O[C@@H]2c2ccc(OCCN3CCCCC3)cc2)cc1 | 0.8 nM | 177 nM | 2.5 nM | 13.2 nM | 76% | 7% | bioavailability [10]: 22%; half-life [11]: 2.4 h; clearance [12]: 16 mL/min/kg
Cc1cc(O)cc2c1O[C@H](c1ccc(OCCN3CCCCC3)cc1)[C@H](c1ccc(O)cc1)S2 | 5.3 nM | 690 nM | 22.6 nM | 343 nM | -4% | 12% | –
Oc1ccc([C@@H]2Sc3cc(O)c(Cl)cc3O[C@@H]2c2ccc(OCCN3CCCCC3)cc2)cc1 | 5.4 nM | 2370 nM | 14.8 nM | 73 nM | 36% | 38% | –
Cc1cc(O)cc2c1S[C@@H](c1ccc(O)cc1)[C@@H](c1ccc(OCCN3CCCCC3)cc1)O2 | 2 nM | 200 nM | 5.5 nM | 46.2 nM | – | – | bioavailability [10]: 6%; half-life [11]: 2.7 h; clearance [12]: 51 mL/min/kg
Oc1ccc([C@@H]2Sc3cc(O)ccc3O[C@@H]2c2ccc(OCCN3CCCCC3)cc2)cc1 (stereo in doubt; 11) [listing 1 of 2 here] | – | – | – | – | 77% | 5% | –
Cc1c(O)ccc2c1O[C@H](c1ccc(OCCN3CCCCC3)cc1)[C@H](c1ccc(O)cc1)S2 | 1.2 nM | 68.3 nM | 9.3 nM | 54 nM | 29% | 27% | –
Oc1ccc([C@H]2Sc3cc(O)ccc3O[C@H]2c2ccc(OCCN3CCCCC3)cc2)cc1 | – | – | – | – | – | – | bioavailability [10]: 62%; half-life [11]: 3.4 h; Estrogenic effect [13]: 9%; clearance [12]: 10 mL/min/kg
CC1CCCC(C)N1CCOc1ccc([C@@H]2Oc3ccc(O)cc3S[C@@H]2c2cccc(O)c2)cc1 (stereo partly specified) | 3.4 nM | – | – | 350 nM | 43% | 30% | IC50 (Estrogen receptor [14]): Not Active; IC50 (Estrogen receptor beta [15]): Not Active
Oc1ccc([C@@H]2Sc3ccc(O)cc3O[C@@H]2c2ccc(OCCN3CCCCC3)cc2)cc1 | 1.8 nM | 239 nM | 5 nM | 44.4 nM | 67% | 1% | bioavailability [10]: 0%; half-life [11]: 2.2 h; clearance [12]: 154 mL/min/kg
CCc1c(O)ccc2c1O[C@H](c1ccc(OCCN3CCCCC3)cc1)[C@H](c1ccc(O)cc1)S2 | 4.7 nM | – | – | 25 nM | – | – | –
Oc1cccc(C2Sc3cc(O)ccc3OC2c2ccc(OCCN3CCCCC3)cc2)c1 (stereo unspecified) | 3 nM | 245 nM | 3.6 nM | 250 nM | 90% | 16% | –
Oc1ccc2c(c1)SC(c1ccc(F)cc1)C(c1ccc(OCCN3CCCCC3)cc1)O2 (stereo unspecified) | 3.8 nM | 1550 nM | 94 nM | 66.6 nM | 9.5% | 5% | –
Oc1ccc([C@@H]2Sc3cc(O)ccc3O[C@@H]2c2ccc(OCCN3CCCCC3)cc2)cc1 (stereo in doubt; 11) [listing 2 of 2 here] | – | – | – | – | – | – | F (Rattus norvegicus [5]): 31%; T1/2 (Rattus norvegicus [6]): 3.8 h; CL (Rattus norvegicus [7]): 5 mL/min/kg

Compound | IC50 (Estrogen receptor [1]) | IC50 (Estrogen receptor beta [2]) | IC50 (Estrogen receptor [3]) | IC50 (Estrogen receptor beta [4]) | Antagonism [8] | Estrogenic effect [9] | also measured
Oc1ccc([C@@H]2Sc3c(F)cc(O)cc3O[C@@H]2c2ccc(OCCN3CCCCC3)cc2)cc1 | 0.5 nM | 516 nM | 6.1 nM | 13 nM | 89% | -2% | bioavailability [10]: 4.4%; half-life [11]: 5.9 h; clearance [12]: 41 mL/min/kg
Cc1cc2c(cc1O)O[C@H](c1ccc(OCCN3CCCCC3)cc1)[C@H](c1ccc(O)cc1)S2 | 34.9 nM | – | – | 595 nM | – | – | –
Oc1ccc([C@@H]2Sc3c(Cl)cc(O)cc3O[C@@H]2c2ccc(OCCN3CCCCC3)cc2)cc1 | 0.51 nM | 121 nM | 3.4 nM | 8 nM | 68% | 12% | –
Oc1ccc([C@@H]2Sc3cc(Cl)c(O)cc3O[C@@H]2c2ccc(OCCN3CCCCC3)cc2)cc1 | 23.1 nM | 3020 nM | 61 nM | 520 nM | – | – | –
Oc1cccc([C@H]2Sc3cc(O)ccc3O[C@H]2c2ccc(OCCNC3CCCCCC3)cc2)c1 | 1.2 nM | 67 nM | 3.5 nM | 103 nM | 57% | 22% | –
CC1CCN(CCOc2ccc([C@@H]3Oc4ccc(O)cc4S[C@@H]3c3cccc(O)c3)cc2)CC1 | 0.8 nM | 132 nM | 4 nM | 109 nM | 59% | 29% | –
CCc1cc(O)cc2c1S[C@@H](c1ccc(O)cc1)[C@@H](c1ccc(OCCN3CCCCC3)cc1)O2 | 53.3 nM | 1460 nM | 342 nM | 185 nM | – | – | –
Oc1ccc2c(c1)S[C@@H](c1ccccc1O)[C@@H](c1ccc(OCCN3CCCCC3)cc1)O2 | 1.3 nM | – | – | 1.1 nM | – | – | –
Oc1ccc([C@@H]2Sc3c(ccc(O)c3Cl)O[C@@H]2c2ccc(OCCN3CCCCC3)cc2)cc1 | 2.4 nM | 64 nM | 1 nM | 14 nM | 67% | 27% | –
Oc1ccc([C@@H]2Sc3c(O)cc(O)cc3O[C@@H]2c2ccc(OCCN3CCCCC3)cc2)cc1 | 25 nM | – | – | 788 nM | 64% | 7% | –
COc1ccc(C2Sc3cc(O)ccc3OC2c2ccc(OCCN3CCCCC3)cc2)cc1 (stereo unspecified) | 41.1 nM | > 1000 nM | 274 nM | 792 nM | – | – | –
Oc1ccc([C@H]2Sc3c(ccc(O)c3F)O[C@H]2c2ccc(OCCN3CCCCC3)cc2)cc1 | 1 nM | – | – | 18 nM | – | – | bioavailability [10]: 37%; half-life [11]: 3.1 h; Estrogenic effect [13]: 1%; Antagonism [16]: 100%; clearance [12]: 18 mL/min/kg
Oc1cccc([C@H]2Sc3cc(O)ccc3O[C@H]2c2ccc(OCCN3CCCC3)cc2)c1 | 0.9 nM | 40.1 nM | 1.7 nM | 37 nM | 77% | 22% | –
Oc1ccc2c(c1)SC(c1ccccc1)C(c1ccc(OCCN3CCCCC3)cc1)O2 (stereo unspecified) | 11.9 nM | – | – | 300 nM | – | – | –
Oc1cccc([C@H]2Sc3cc(O)ccc3O[C@H]2c2ccc(OCCN3CCOCC3)cc2)c1 | 3.8 nM | 65.3 nM | 4.7 nM | 318 nM | 54% | 29% | –
Oc1ccc([C@@H]2Sc3cc(O)ccc3O[C@@H]2c2ccc(OCCN3CCCCC3)cc2)cc1 (stereo in doubt; 11L) [listing 2 of 2 here] | – | – | – | – | – | – | Estrogenic effect [13]: 1%; Antagonism [16]: 16%
Oc1cccc([C@H]2Sc3cc(O)ccc3O[C@H]2c2ccc(OCCN3CCCCC3)cc2)c1 | 4.1 nM | 157 nM | 5.4 nM | 115 nM | 78% | 12% | –
